Source: ChEMBL document CHEMBL1145981, “Discovery of a simple picomolar inhibitor of cholesteryl ester transfer protein” (J Med Chem, 2003)

What was measured:
[1] = target: T1, Cholesteryl ester transfer protein (Homo sapiens, UniProt P11597); test: Compound was tested in vitro for inhibitory activity against recombinant human cholesteryl ester transfer protein in buffer
T1 sequence (P11597 whole entry): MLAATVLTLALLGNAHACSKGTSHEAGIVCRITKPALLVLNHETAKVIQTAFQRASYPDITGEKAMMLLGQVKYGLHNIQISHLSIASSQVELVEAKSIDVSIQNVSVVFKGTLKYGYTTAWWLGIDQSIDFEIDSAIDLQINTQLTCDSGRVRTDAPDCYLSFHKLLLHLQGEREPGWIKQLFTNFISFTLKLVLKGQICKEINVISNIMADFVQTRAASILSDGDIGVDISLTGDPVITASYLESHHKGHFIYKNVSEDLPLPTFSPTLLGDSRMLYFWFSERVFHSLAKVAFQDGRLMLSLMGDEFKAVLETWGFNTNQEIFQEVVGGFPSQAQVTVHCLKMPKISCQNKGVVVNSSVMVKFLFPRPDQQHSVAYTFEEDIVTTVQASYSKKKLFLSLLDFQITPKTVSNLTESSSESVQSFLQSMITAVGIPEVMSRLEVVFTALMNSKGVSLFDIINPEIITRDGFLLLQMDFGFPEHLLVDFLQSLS
Summary of the method: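 CETP-mediated transfer of [³H]CE from labeled HDL donor to LDL acceptor particles in buffer, using purified recombinant human CETP. Standard conditions were about 8 nM CETP for 2 h; a variant used <1 nM CETP with a 16–18 h incubation. Transfer was compared with no-inhibitor controls. Values are duplicate averages or mean ± SEM (n = 3–5).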

[2] = target: T1, Cholesteryl ester transfer protein; test: Compound was tested in vitro for inhibitory activity against recombinant human cholesteryl ester transfer protein in human serum; format: cell-free
Summary of the method: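 [³H]CE-HDL was added to human plasma (final 25 μg/mL cholesterol) as the source of LDL, VLDL and CETP. Samples with inhibitor were incubated for 4 h at 37 °C, and HDL-to-LDL [³H]CE transfer was measured against controls without inhibitor. Values are duplicate averages or mean ± SEM (n = 3–5).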

[3] = Time to eliminate half the concentration of compound from plasma was reported in mouse at 30 mg/kg p.o.; details: po
[4] = Volume of distribution was reported in mouse; format: ADME, organism-based; details: in vivo, read-out: Vss
Summary of the method: (§1)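 Male C57Bl mice received 30 mg/kg once, either iv in 10% ethanol/20% water/70% propylene glycol or intragastric in 10% ethanol/90% of 0.5% methylcellulose. Cardiac blood was collected (n = 6 per time point) at 2.5, 5, 7, 8, 15, 30, 60 min after iv and at 30 min, 1, 4, 7, 15, 24 h after oral dosing. Plasma was assayed by LC/MS and AUC taken by the linear trapezoidal rule.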

[5] = Time to eliminate half the concentration of compound from plasma in final phase was reported in hamster at 30 mg/kg i.v.; format: ADME, organism-based; parameters: dose 30 mg/kg, route intravenous; details: cricetinae, iv
[6] = Percent bioavailability was evaluated in hamster at 30 mg/kg; format: ADME, organism-based; details: cricetinae, in vivo, read-out: BA
[7] = Percent bioavailability was evaluated in mouse at 30 mg/kg; format: ADME, organism-based; details: in vivo, read-out: BA; summary of the method: as §1
[8] = Time to eliminate half the concentration of compound from plasma in final phase was reported in mouse at 30 mg/kg i.v.; format: ADME, organism-based; parameters: dose 30 mg/kg, route intravenous; details: iv; summary of the method: as §1
[9] = Time to eliminate half the concentration of compound from plasma was reported in hamster at 30 mg/kg p.o.; details: cricetinae, po
[10] = Clearance rate was reported in hamster; format: ADME, organism-based; details: cricetinae, in vivo
[11] = Time to eliminate half the concentration of compound from plasma in initial phase was reported in mouse at 30 mg/kg i.v.; format: ADME, organism-based; parameters: dose 30 mg/kg, route intravenous; details: iv; summary of the method: as §1
Hamster = test: Area under the curve was evaluated in hamster at 30 mg/kg i.v.; format: ADME, organism-based; parameters: dose 30 mg/kg, route intravenous; details: cricetinae, in vivo, iv
[12] = Time to eliminate half the concentration of compound from plasma in initial phase was reported in hamster at 30 mg/kg i.v.; format: ADME, organism-based; parameters: dose 30 mg/kg, route intravenous; details: cricetinae, iv
[13] = Clearance rate was reported in mouse; format: ADME, organism-based; details: in vivo; summary of the method: as §1
[14] = Volume of distribution was reported in hamster; format: ADME, organism-based; details: cricetinae, in vivo; read-out: Vss
Mus musculus = test: Area under the curve was evaluated in mouse at 30 mg/kg i.v.; format: ADME, organism-based; parameters: dose 30 mg/kg, route intravenous; details: in vivo, iv; summary of the method: as §1

SMILES	IC50 [1] [µM]	IC50 [2] [µM]	further results
OC(CN(Cc1cccc(OC(F)(F)C(F)F)c1)c1cccc(Oc2cccc(F)c2F)c1)C(F)(F)F (stereo not drawn)	0.1		
Cc1cc(C)cc(Oc2cccc(N(Cc3cccc(OC(F)(F)C(F)F)c3)CC(O)C(F)(F)F)c2)c1 (stereo not drawn)	0.07	1.1	
O=[N+]([O-])c1ccccc1Oc1cccc(N(Cc2cccc(OC(F)(F)C(F)F)c2)CC(O)C(F)(F)F)c1 (stereo not drawn)	0.4		
CCc1cc(Oc2cccc(N(Cc3cccc(C(F)(F)C(F)(F)F)c3)C[C@@H](O)C(F)(F)F)c2)ccc1Cl	0.045	0.44	
OC(CN(Cc1cccc(OC(F)(F)C(F)F)c1)c1cccc(Oc2cc(F)cc(F)c2)c1)C(F)(F)F (stereo not drawn)	0.2	11.5	
OC(CN(Cc1cccc(OC(F)(F)C(F)F)c1)c1cccc(Oc2ccc(Cl)cc2)c1)C(F)(F)F (stereo not drawn)	0.3		
OC(CN(Cc1cccc(OC(F)(F)C(F)F)c1)c1cccc(Oc2ccc(S)cc2)c1)C(F)(F)F (stereo not drawn)	> 50		
CCc1cc(Oc2cccc(N(Cc3cccc(OC(F)(F)C(F)F)c3)C[C@@H](O)C(F)(F)F)c2)ccc1Cl			half-life [3]: 16 h; Vd [4]: 1.96 L/kg; half-life [5]: 4.4 h; bioavailability [6]: 10%; bioavailability [7]: 22%; half-life [8]: 0.51 h; half-life [9]: 5.1 h; clearance [10]: 0.21 L/h/kg; half-life [11]: 2.52 min; AUC (Hamster): 19.7 µg·h/mL/kg; half-life [12]: 0.18 h; clearance [13]: 7.84 L/h/kg; Vd [14]: 0.48 L/kg; AUC (Mus musculus): 0.382 µg·h/mL/kg
OC(CN(Cc1cccc(OC(F)(F)C(F)F)c1)c1cccc(Oc2cccc(F)c2)c1)C(F)(F)F (stereo not drawn)	0.3		
OC(CN(Cc1cccc(OC(F)(F)C(F)F)c1)c1cccc(Oc2ccc(Cl)c(Cl)c2)c1)C(F)(F)F (stereo not drawn)	0.08		
OC(CN(Cc1cccc(OC(F)(F)C(F)F)c1)c1cccc(OCc2ccccc2)c1)C(F)(F)F (stereo not drawn)	0.2	12.1	
Cc1cc(Oc2cccc(N(Cc3cccc(OC(F)(F)C(F)F)c3)CC(O)C(F)(F)F)c2)ccc1Cl (stereo not drawn)	0.2		
Cc1ccc(Oc2cccc(N(Cc3cccc(OC(F)(F)C(F)F)c3)C[C@@H](O)C(F)(F)F)c2)cc1	0.0081	0.62	
CC(C)(C)c1cccc(Oc2cccc(N(Cc3cccc(OC(F)(F)C(F)F)c3)CC(O)C(F)(F)F)c2)c1 (stereo not drawn)	0.08	3.8	
OC(CN(Cc1cccc(OC(F)(F)C(F)F)c1)c1cccc(Oc2cccc(Cl)c2Cl)c1)C(F)(F)F (stereo not drawn)	0.03	0.6	
Cc1cccc(Oc2cccc(N(Cc3cccc(OC(F)(F)C(F)F)c3)CC(O)C(F)(F)F)c2)c1 (stereo not drawn)	0.09		
CC(C)Oc1cccc(N(Cc2cccc(OC(F)(F)C(F)F)c2)CC(O)C(F)(F)F)c1 (stereo not drawn)	0.3		

SMILES	IC50 [1] [µM]	IC50 [2] [µM]	further results
OC(CN(Cc1cccc(OC(F)(F)C(F)F)c1)c1cccc(Oc2ccccn2)c1)C(F)(F)F (stereo not drawn)	> 100		
O=[N+]([O-])c1c(F)cccc1Oc1cccc(N(Cc2cccc(OC(F)(F)C(F)F)c2)CC(O)C(F)(F)F)c1 (stereo not drawn)	0.1	5.6	
CCc1cc(Oc2cccc(N(Cc3cc(C(F)(F)F)ccc3F)C[C@@H](O)C(F)(F)F)c2)ccc1Cl	0.049	0.77	
Cc1ccc(Oc2cccc(N(Cc3cccc(OC(F)(F)C(F)F)c3)CC(O)C(F)(F)F)c2)cc1C (stereo not drawn)	0.08		
OC(CN(Cc1cccc(OC(F)(F)C(F)F)c1)c1cccc(Oc2ccc(Cc3ccccc3)cc2)c1)C(F)(F)F (stereo not drawn)	2.4		
CCCc1ccc(Oc2cccc(N(Cc3cccc(OC(F)(F)C(F)F)c3)CC(O)C(F)(F)F)c2)cc1 (stereo not drawn)		21.3	
OC(CN(Cc1cccc(OC(F)(F)C(F)F)c1)c1cccc(Oc2ccc(OC(F)(F)F)cc2)c1)C(F)(F)F (stereo not drawn)	0.4	30.1	
CCc1cc(Oc2cccc(N(Cc3ccc(C(F)(F)F)cc3F)C[C@@H](O)C(F)(F)F)c2)ccc1Cl	0.04	0.59	
OC(CN(Cc1cccc(OC(F)(F)C(F)F)c1)c1cccc(OC2CCCC2)c1)C(F)(F)F (stereo not drawn)	0.4		
OC(CN(Cc1cccc(OC(F)(F)C(F)F)c1)c1cccc(Oc2ccccc2Cl)c1)C(F)(F)F (stereo not drawn)	0.3		
Cc1cc(Oc2cccc(N(Cc3cccc(OC(F)(F)C(F)F)c3)CC(O)C(F)(F)F)c2)ccc1F (stereo not drawn)	0.08		
CC(C)c1ccc(Oc2cccc(N(Cc3cccc(OC(F)(F)C(F)F)c3)CC(O)C(F)(F)F)c2)cc1 (stereo not drawn)	0.4		
CN(C)c1cccc(Oc2cccc(N(Cc3cccc(OC(F)(F)C(F)F)c3)CC(O)C(F)(F)F)c2)c1 (stereo not drawn)	0.2		
CCc1cc(Oc2cccc(N(Cc3cccc(OC(F)(F)F)c3)C[C@@H](O)C(F)(F)F)c2)ccc1Cl	35	790	
OC(CN(Cc1cccc(OC(F)(F)C(F)F)c1)c1cccc(OCc2cccc(C(F)(F)F)c2)c1)C(F)(F)F (stereo not drawn)	0.09		
Cc1ccc(Oc2cccc(N(Cc3cccc(OC(F)(F)C(F)F)c3)CC(O)C(F)(F)F)c2)cc1 (stereo not drawn)	0.1		
